Results pooled from the literature.
Protocols differ between the studies behind these lines.
Target: Inhibitor of nuclear factor kappa-B kinase subunit alpha (CHUK, Homo sapiens, UniProt O15111)
Sequence (O15111 1-745, as in one of the studies): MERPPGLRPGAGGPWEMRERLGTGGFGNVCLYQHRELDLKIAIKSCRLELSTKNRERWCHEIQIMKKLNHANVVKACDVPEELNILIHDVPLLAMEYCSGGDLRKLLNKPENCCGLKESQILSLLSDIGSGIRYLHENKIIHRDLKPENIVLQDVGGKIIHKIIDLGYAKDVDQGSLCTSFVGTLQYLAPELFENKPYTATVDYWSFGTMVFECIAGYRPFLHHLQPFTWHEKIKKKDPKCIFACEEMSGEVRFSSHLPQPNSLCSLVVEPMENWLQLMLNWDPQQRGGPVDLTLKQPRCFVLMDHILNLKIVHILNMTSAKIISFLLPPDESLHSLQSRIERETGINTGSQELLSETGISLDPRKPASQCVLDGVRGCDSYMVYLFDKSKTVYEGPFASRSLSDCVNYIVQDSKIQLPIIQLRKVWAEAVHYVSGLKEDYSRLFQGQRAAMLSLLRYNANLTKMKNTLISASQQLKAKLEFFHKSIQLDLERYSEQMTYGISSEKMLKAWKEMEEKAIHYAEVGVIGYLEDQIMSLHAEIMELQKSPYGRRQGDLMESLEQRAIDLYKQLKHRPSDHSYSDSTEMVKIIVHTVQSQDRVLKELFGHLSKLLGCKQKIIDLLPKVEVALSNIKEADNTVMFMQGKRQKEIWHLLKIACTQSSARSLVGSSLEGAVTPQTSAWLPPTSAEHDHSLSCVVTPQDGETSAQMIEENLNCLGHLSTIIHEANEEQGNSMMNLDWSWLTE

`CCCS(=O)(=O)Nc1ccc(F)c(C(=O)c2c[nH]c3ncc(-c4ccc(Cl)cc4)cc23)c1F` has an inhibition of under 10% (enzyme activity; inhibitor; 1 µM).
For `NS(=O)(=O)c1cc(NC(=O)Cc2ccccc2)ccc1Oc1cccc(Cl)c1`, the remaining binding was 63% (cell-free assay; competition with immobilised ligand; 1 µM).
For `CC(C)(C)c1nc2c(s1)c1nc(N)ncc1c1ccc(NS(=O)(=O)c3c(F)cccc3F)c(F)c12`, the remaining activity was 88% (enzyme activity; inhibitor; radiometric; 1 µM).
With `Cc1sc(C(=O)NC2COC2)cc1-n1cc(NC(=O)Nc2c(F)cccc2Cl)cn1` the remaining activity was 101% (enzyme activity; inhibitor; 10 µM).
The activity vs control of `Cc1ccc(C(=O)NCc2ccsc2)cc1C#Cc1cn(C(C)C)c2ncnc(N)c12` is reported as 102% (enzyme activity; inhibitor; 1 µM).
With `CN(C(=O)c1ccccc1)c1cc(N(C)c2ccc3c(c2)CCc2ccc(C(=O)NCCN4CCOCC4)cc2C3=O)ccc1F` the remaining binding was 100% (cell-free assay; competition with immobilised ligand; 1 µM).
`CC/C(=N\NC(=O)NCc1cccc(O)c1)c1ccc(O)c(C)c1O` gave an inhibition of 0.7% (enzyme activity; inhibitor; 0.1 µM).
For `CN([C@@H]1CCc2c(CC(=O)O)c3ccccc3n2C1)S(=O)(=O)c1ccc(F)cc1`, the remaining binding was 100% (cell-free assay; competition with immobilised ligand; 1 µM).
`Cc1cnc(NC2CCOCC2)nc1-n1cnc(C(=O)NC(CN)c2cc(F)cc(Cl)c2)c1` (centres unmarked) gave a remaining activity of 92% (enzyme activity; inhibitor; radiometric; 1 µM).
For `Cc1ccc(NC(=O)c2ccc(CN3CCN(C)CC3)cc2)cc1Nc1nc(-c2cccnc2)cs1`, the remaining signal was 96.2% (cell-free assay; 0.5 µM).
The inhibition of `CNCc1ccc(-c2cc(-c3nc(-c4ccc(S(=O)(=O)C(C)C)cc4)cnc3N)on2)cc1` is reported as 36% (enzyme activity; inhibitor; 2 µM).
For `COc1cc(Cl)c(C(=O)N[C@@H](CN[C@H]2CC[C@@H](N)CC2)Cc2ccc(C#N)cc2)cc1-c1ccc(CN[C@H](C)c2ccc(C)cc2)o1`, the remaining activity was 95% (enzyme activity; inhibitor; 1 µM).
For `CCN(CC)CCNC(=O)c1c(C)[nH]c(/C=C2\C(=O)Nc3ccc(F)cc32)c1C`, the inhibition was 52% (enzyme activity; inhibitor; 10 µM).
For `CC(C)c1ccc(NC(=O)c2cccs2)c(-c2nc3ccccc3[nH]c2=O)c1`, the activity vs control was 104% (enzyme activity; inhibitor; 1 µM).
`CC(=O)N1CCC(c2ccc(C(=O)NC3=NCCN3)cc2C(F)(F)F)CC1` has a remaining binding of 90% (cell-free assay; competition with immobilised ligand; 1 µM).
`C#Cc1cccc(Nc2ncnc3cc(OCCOC)c(OCCOC)cc23)c1` has a remaining signal of 94.2% (cell-free assay; 0.5 µM).
`CCS(=O)(=O)c1cc2cc(C[C@@](O)(CC(C)(C)c3ccc(F)cc3C(N)=O)C(F)(F)F)[nH]c2cn1` has a remaining binding of 95% (cell-free assay; competition with immobilised ligand; 1 µM).
`COc1cccc2c(NCc3ccccc3)nc(-n3c(N)nc4ccccc43)nc12` has an inhibition of 8.5% (target engagement in cells; inhibitor; chemoproteomics; 20 mM).
`Cc1ccc(Nc2nccc(N(C)c3ccc4c(C)n(C)nc4c3)n2)cc1S(N)(=O)=O` gave a remaining signal of 99.4% (cell-free assay; inhibitor; 0.5 µM).
`Cc1c(C(=O)O)cc(-c2ccc(C3CCNCC3)cc2)c2ccc(-c3ccc(C(F)(F)F)cc3)cc12` has a remaining binding of 98% (cell-free assay; competition with immobilised ligand; 1 µM).
`CNC(=O)c1cc(Oc2ccc(NC(=O)Nc3ccc(Cl)c(C(F)(F)F)c3)cc2)ccn1` gave an inhibition of -10% (enzyme activity; inhibitor; 0.3 µM).
The remaining binding of `O=C(N1CCS(=O)(=O)CC1)N1C[C@H](c2ccc(OC(F)(F)F)cc2)C[C@H](c2nc(C3CC3)no2)C1` is reported as 97% (cell-free assay; competition with immobilised ligand; 1 µM).
For `CCCCNc1ncc2c(-c3ccc(F)cc3)nn(C[C@H]3CC[C@H](N)CC3)c2n1`, the inhibition was 4.9% (target engagement in cells; inhibitor; chemoproteomics; 20 mM).
